# Screening data from PubChem.
# Pf gamet viab: P. falciparum stage V gametocyte viability inhibition | P. falciparum stage V gametocytes, ATP luminescence, 24 h | inhibition, % at 10.9 µM | 0.065% of 150,000 active;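 active = inhibition above the mean plus 3 SD of compounds within the control limits, set per campaign, cut at about 38% in these data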;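 also: 0% = DMSO wells and 100% = medium only without gametocytes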
# Wee1 stabilizer: human Wee1 degradation inhibition, primary screen; HeLa Luc-Wee1K328M stability, luciferase luminescence; 100% = proteasome inhibitor MG132 effect; reporter increase, % at 5 µM; 1.2% of 220,000 active; AID 1321;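 active = activation above the mean of all tested compounds plus 3 SD, set per screening run, cut at about 8.8% in these data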;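 also: cells exposed to compound for 20 h before luminescence read; 0% = DMSO alone and 100% = MG132 at 30 µM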
# Hsp70 act: switches on Hsp70 transcription | HeLa Hsp70 promoter luciferase reporter, luminescence; scaled: vehicle 0, proteasome-inhibitor control 100% | activation, % at 10 µM | 0.04% of 200,000 active | AID 1203;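 active = activation above the mean across all tested compounds plus 3 SD, cutoff set per campaign, cut at about 5.5% in these data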;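 also: 100% = MG132 at 30 µM as the positive control and 0% = DMSO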
# m-calpain inh: blocks pig calpain II enzyme activity. purified calpain II, fluorogenic peptide substrate, 30 min. inhibition, % at 16 µM. 0.37% of 220,000 active. AID 1236;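 active = inhibition above about 50%, limit read from the data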
# MDM2 E3 inh: blocks human Mdm2 ubiquitin ligase activity; Q00987; cell-based MDM2 ubiquitination luciferase reporter, 2 h; 0 = plate control, 100 = twice control, blank-subtracted; signal enhancement, % at 5 µM; 0.11% of 210,000 active; AID 1230;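 active = signal enhancement of 30% or more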;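 also: luminescence tracks abundance of the self-degrading MDM2-luciferase fusion protein; higher signal means inhibition of MDM2 E3 ligase activity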
# Target sequence (Q00987 whole entry, looked up, the tested form may be a part): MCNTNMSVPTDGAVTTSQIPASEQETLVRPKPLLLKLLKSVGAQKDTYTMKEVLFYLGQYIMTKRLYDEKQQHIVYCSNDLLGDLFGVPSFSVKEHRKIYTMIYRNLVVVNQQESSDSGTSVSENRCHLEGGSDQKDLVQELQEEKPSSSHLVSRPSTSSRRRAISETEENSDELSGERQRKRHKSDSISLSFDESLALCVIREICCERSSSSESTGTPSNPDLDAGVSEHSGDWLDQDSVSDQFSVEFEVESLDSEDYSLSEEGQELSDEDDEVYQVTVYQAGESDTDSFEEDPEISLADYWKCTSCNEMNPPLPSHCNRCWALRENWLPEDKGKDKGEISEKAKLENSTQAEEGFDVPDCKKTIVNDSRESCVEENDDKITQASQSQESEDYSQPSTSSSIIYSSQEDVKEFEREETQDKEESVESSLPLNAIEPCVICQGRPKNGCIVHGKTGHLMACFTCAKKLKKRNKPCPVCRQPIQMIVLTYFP
#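 Assay system: stable mammalian line carrying autodegrading MDM2–luciferase fusion reporter; amount: 2000 cells seeded into each well; buffer or medium: DMEM; benchmarks: plate control and blank wells; signal: luciferase luminescence; timing: 2 h compound exposure at 37 °C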
# Wee1 stab conf: confirmation of human Wee1 degradation inhibitors. activation, % at 5 µM. 4% of 1,100 active. shares compounds with Wee1 stabilizer. HeLa Luc-Wee1K328M degradation, luminescence; vehicle 0%, proteasome-blocked wells 100%; in the data active = activation above about 8.9%
# * marks the source's active call; other numbers are inactive results; i = inactive; x = no result given. This is a sample that favours compounds with a hit; in the whole collection about 1.5% have one here.
SMILES,Pf gamet viab,Wee1 stabilizer,Hsp70 act,m-calpain inh,MDM2 E3 inh,Wee1 stab conf
COc1cccc(CC(=O)Nc2nc3ccccc3[nH]2)c1,11,12*,0,-16,-15,1
O=C(N/N=C/c1ccc2ncccc2c1)c1ccco1,-6,13*,0,43,-65,-4
O=[N+]([O-])/C=C\c1ccc(N2CCCC2)c(F)c1,x,16*,0,-34,-12,0
CCCCNc1c2c(nc3c(-c4ccccc4)c(C)nn13)CCC2,x,13*,0,-169,-19,2
Nc1c(C(=O)c2ccccc2)oc2ccccc12,x,5,1,15,1,x
CN1/C(=C\C(=O)Nc2cccc(Cl)c2)C(C)(C)c2ccccc21,-14,19*,0,-13,-11,-1
COc1cccc(C(=O)NNS(=O)(=O)c2ccc(C)cc2)c1,0,x,x,x,x,x
CC1(C)Cc2c(C#N)c(N3CCN(C(=O)c4ccccc4)CC3)nc(-c3ccco3)c2CS1,-12,15*,0,-43,-11,0
COc1cc(OC)c2c(=O)cc(-c3cccnc3)oc2c1,x,14*,x,-59,x,2
CCN(CC)C(=O)Cn1c(=O)n(-c2ccc(CC(=O)NCc3ccccc3)cc2)c(=O)c2sccc21,-6,0,0,-13,-5,x
COC(=O)c1c(-c2ccc3ccccc3c2)csc1NC(=O)Cc1ccc(OC)c(OC)c1,10,0,0,-102,-11,x
CC12CCC(=O)N1C(C(=O)OCC(=O)Nc1ccc(Cl)c(Cl)c1)CS2 (stereo not given),7,21*,0,25,-7,-3
COc1ccccc1N1CCN(/N=C/C=C\c2ccco2)CC1,1,24*,0,27,-1,2
O=[N+]([O-])c1cc(/C=N/N2CCN(Cc3ccccc3)CC2)ccc1Cl,x,15*,0,17,-10,4
O=P(COCCOCCOCCOCP(=O)(c1ccccc1)c1ccccc1)(c1ccccc1)c1ccccc1,x,-1,0,2,-20,x
Cc1nnc(SCCn2c(N3CCC(Cc4ccccc4)CC3)nc3c2c(=O)[nH]c(=O)n3C)s1,x,-2,x,-9,x,x
CCSc1nnc(NC(=O)CSC2=NN3CCCC(=O)N=C3S2)s1,5,17*,0,20,-13,2
Cc1ccsc1/C=C(\C#N)C(=O)NC1CCS(=O)(=O)C1 (stereo not given),-28,12*,0,3,-7,3
CCCCN(Cc1ccc(C(=O)N[C@H](C(=O)O)C(C)C)cc1)C(=O)C(c1ccccc1)c1ccccc1,-4,x,x,x,x,x
COc1ccc(C(=O)Cn2nc(CNc3ccc(Br)cc3)[n+]3c2CCCCC3)cc1,0,4,0,-2,-15,x
Cc1ccc(C(=O)NC2=NCCS2)cc1,-2,16*,x,-15,x,-3
C[C@@H]1CCC[C@]2(O[C@@H](CCO)C[C@@H](O)[C@@H]2O)O1,3,x,x,x,x,x
C=CCOC(=O)c1sc(NC(=O)c2ccc(OC)cc2)nc1C,-7,1,0,-11,-7,x
CC1CCc2c(sc3nc(C(C)(C)C)nc(N4CCN(C(=O)CCl)CC4)c23)C1 (stereo not given),8,x,x,x,x,x
CCOC(=O)CNC(=O)N1CCCC(Cc2ccccc2)(C(=O)OCC)C1 (stereo not given),-13,x,x,x,x,x
SMILES,Pf gamet viab,Wee1 stabilizer,Hsp70 act,m-calpain inh,MDM2 E3 inh,Wee1 stab conf
COc1cccc2cc(-c3cn4ccc(C)cc4n3)c(=O)oc12,-7,14*,1,x,x,2
Cc1cc(C)n2nc(C(=O)Nc3cccnc3)nc2n1,-4,13*,0,10,-5,-1
CCN1CCN(Cc2cccc(Oc3ccc(Cl)cc3)c2)CC1,0,-2,-1,3,-17,x
N#C/C(=C\c1cccc([N+](=O)[O-])c1)C(=O)Nc1cccnc1,-3,1,0,28,-4,x
CSc1nccc(Oc2cncc(Cl)c2)n1,10,17*,0,-53,3,-1
O=C(C[n+]1cn(C(F)F)c2ccccc21)c1ccc(OC(F)F)cc1,9,15*,1,19,-7,-1
CSc1nnc2n(CCc3ccccc3)c(=O)c3c4c(sc3n12)CCCC4,x,-4,0,x,x,x
CC(C)CN1CCN(Cc2ccc(Oc3ncccn3)cc2)CC1CCO (stereo not given),1,-4,x,-6,-8,x
Cc1ccccc1NC(=O)c1cc(C(=O)c2cc(Cl)ccc2O)cn(-c2ccccc2C)c1=O,-14,14*,0,-52,2,0
O=C(Cn1cnc([N+](=O)[O-])c1)NCCc1ccccc1,-1,x,x,x,x,x
COc1ccc(C2c3ccc(O)cc3Oc3ncn4nc(-c5ccccn5)nc4c32)cc1OC (stereo not given),7,4,x,-7,-6,x
COc1cc2c(-c3ccc4cc[nH]c4c3)c(-c3ccc(C#N)cc3)oc(=O)c2cc1OC,-15,x,x,x,x,x
COc1ccc(NC(=O)COC(=O)Cc2ccccc2[N+](=O)[O-])cc1OC,-10,31*,0,-15,-7,1
Cn1c(N)c(C(=O)COC(=O)CCc2nc3ccccc3s2)c(=O)n(C)c1=O,18,-3,0,-9,-1,x
CCOC(=O)c1ccc(NC(=O)C(CC)(CC)C(=O)OCC)cc1,-6,16*,0,-17,-7,-2
Nc1nc2ccc(C(=O)Nc3ccccc3)cc2s1,x,15*,0,-3,-17,3
O=C([O-])c1cc(-c2ccccc2)cc(-c2ccccc2)[n+]1Cc1ccccc1,-7,x,x,x,x,x
CN1CCN(NC(=O)c2ccc(Cl)s2)CC1,14,-3,0,-12,-18,x
CC(=O)C[C@H](O)CC(=O)[C@H]1OC(=O)CC/C=C\Cc2ccccc21,-40,x,x,x,x,x
O=C(O)CNC(=O)CC1S/C(=N/N=C2/NC(=O)CS2)NC1=O (stereo not given),12,13*,0,18,-21,-1
C#CCOCCOCCOCCNc1nc(N2CCN(C(=O)[C@H]([C@@H](C)CC)n3cc([C@@H](N)CC(C)C)nn3)CC2)nc(N2CCN(C(=O)[C@H](CCCCN)n3cc([C@@H](N)C(C)CC)nn3)CC2)n1 (stereo not given in full),x,15*,0,-17,x,-1
Cc1nn(C)c(C)c1NS(=O)(=O)c1ccc(N2CCCC2=O)cc1,x,0,0,-1,-4,x
CC(C)N(Cc1ccccc1)C(=O)CSc1nccn1C,x,12*,0,5,-4,0
O=C(Nc1ccc(-c2csnn2)cc1)C(Cl)(Cl)Cl,-12,-4,x,2,-16,x
O=C(OCC1OC(n2cnc3c(N(C(=O)c4ccccc4)C(=O)c4ccccc4)ncnc32)C(O)C1F)c1ccccc1 (stereo not given),x,11*,0,-8,-4,0
SMILES,Pf gamet viab,Wee1 stabilizer,Hsp70 act,m-calpain inh,MDM2 E3 inh,Wee1 stab conf
Cn1nnnc1Sc1ncnc2scc(-c3ccsc3)c12,14,x,x,x,x,x
Cc1nc(NC(=O)CN2CC(C)OC(C)C2)sc1C(=O)N(C)C (stereo not given),-19,x,x,x,x,x
CC(=O)Nc1cc2nc(C)n(Cc3ccc([N+](=O)[O-])cc3)c2nc1C,-1,x,x,x,x,x
CC(/C=C/C=C/c1ccccc1)=N/NC(=O)c1ccc2c(c1)OCCO2,-4,11*,x,-10,-14,3
Cc1cc(C)n(-c2cccc(Cl)c2C#N)n1,-3,13*,x,-166,-6,-4
Cc1ccc(OCC(=O)Oc2ccc(C)c(C)c2)cc1,14,x,x,x,x,x
COc1ccc(C2c3ccc(O)cc3Oc3ncn4nc(-c5ccccn5)nc4c32)cc1 (stereo not given),-2,11*,x,17,-21,0
